proCasp7 act: activates human procaspase-7, counter-screen for procaspase-3 activators; P55210; recombinant procaspase-7, Ac-DEVD-pNA absorbance 405 nm; D23A/D198A/D206A triple mutant, cannot self-cleave; scale: DMSO 0, 5 µM enzyme 100; activation, % at 8.5 µM; 330,000 tested, 0.093% active;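 active = percent activation above the screen-wide mean plus 3 SD, cut at about 25% in these data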
Target sequence (P55210 whole entry D23A/D198A/D206A): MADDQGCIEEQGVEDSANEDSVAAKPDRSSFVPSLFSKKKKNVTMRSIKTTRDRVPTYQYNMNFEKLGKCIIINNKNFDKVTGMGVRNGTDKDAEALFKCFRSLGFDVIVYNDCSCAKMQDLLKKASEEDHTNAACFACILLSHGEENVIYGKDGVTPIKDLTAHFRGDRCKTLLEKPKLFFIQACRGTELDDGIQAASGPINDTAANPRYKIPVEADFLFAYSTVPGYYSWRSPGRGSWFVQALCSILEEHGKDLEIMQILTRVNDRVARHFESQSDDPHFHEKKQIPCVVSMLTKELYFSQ
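Assay system: Uncleavable procaspase-7 mutant enzyme / Input: 2 µM procaspase-7 mutant as dispensed / Dosing: single nominal 8.5 µM compound dose, 0.8% DMSO final / Timing: 1 h enzyme–compound preincubation and 2 h substrate reaction, both 25 °C / Detection: p-Nitroaniline absorbance at 405 nm, read at 0 and 120 min / Replication: singlicate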
IDE inh: inhibits human insulin-degrading enzyme in HEK cells; P14735; FAbetaB cleavage, fluorescence polarization; inhibition, % at 5.59 µM; 320,000 tested, 0.41% active; AID 434962;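 active = percent inhibition above the average of all tested compounds plus 3 SD, set per screening campaign, cut at about 16% in these data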;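 also: IDE supplied by intact live HEK cells; FP after avidin binding of uncleaved biotin substrate so inhibition keeps polarization high; 0% = DMSO wells and 100% = 60 µM reference IDE inhibitor Ii1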
proCasp3 act: procaspase-3 (human) activation | activation, % at 8.5 µM | P42574 | 330,000 tested, 0.11% active | recombinant procaspase-3 D3A, Ac-DEVD-pNA absorbance 405 nm;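 active = activation above the mean of all tested compounds plus 3 SD, cut at about 21% in these data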;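 also: 0% = DMSO alone and 100% = DMSO wells spiked with extra 5 µM PC-3 D3A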
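Assay system – Procaspase-3 D3A mutant · Benchmarks – DMSO low control, extra-enzyme high control · Technique – 405 nm absorbance of p-nitroaniline, reads at 0 and 120 min · Doses – 8.5 µM nominal · Measure – % activation between DMSO and enzyme-spiked controls · Also added – Ac-DEVD-pNA chromogenic peptide substrate · Schedule – 1 h compound preincubation, 2 h substrate hydrolysis at 25 °C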
UBC13 inh: human UBC13 polyubiquitination inhibition | P61088 | inhibition, % at 20 µM | 330,000 tested, 0.47% active | UBC13 polyubiquitin chain formation, TR-FRET; in the data active = inhibition above about 45%, passing the limit was not always enough; inconclusive = no clear call, values can overlap the other calls
Target sequence (P61088 whole entry, looked up): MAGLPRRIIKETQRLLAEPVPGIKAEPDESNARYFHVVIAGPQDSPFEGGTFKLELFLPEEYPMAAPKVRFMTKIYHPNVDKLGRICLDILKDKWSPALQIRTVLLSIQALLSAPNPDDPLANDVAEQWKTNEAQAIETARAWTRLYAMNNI
IDE cell activ: boosts human insulin-degrading enzyme activity in HEK cells | FAbeta-B cleavage, fluorescence polarization; 0% vehicle, 100% cell-free pure enzyme wells | 340,000 tested, 0.073% active | AID 493087 | P14735 | activation, % at 5.96 µM;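 active = activation above the mean of all tested compounds plus 3 SD, set per screening campaign, cut at about 17% in these data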
PHOSPHO1 inh: blocks human PHOSPHO1 phosphatase activity; Q8TCT1; inhibition, % at 13.3 µM; AID 1565; recombinant PHOSPHO1, absorbance phosphatase assay; 290,000 tested, 1.1% active; in the data active = inhibition above about 60%
Casp3 UBC13 ctr: inhibits human caspase-3 in UBC13 counter-screen | shares compounds with UBC13 inh | Recombinant caspase-3, Caspase-Glo 3/7 luminescence, 60 min | inhibition, % at 20 µM | 1,400 tested, 4% active | AID 488856;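 active = mean inhibition across replicates above about 26%, limit read from the data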;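 also: plate controls were DMSO with caspase-3 for no effect and DMSO wells lacking enzyme for full effect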
UBC13 confirm: human UBC13 polyubiquitin inhibition, confirmed; UBC13 polyubiquitination, TR-FRET, biochemical; inhibition, % at 10 µM; shares compounds with UBC13 inh; 1,400 tested, 68% active; AID 488859; in the data active = inhibition above about 45%; inconclusive = no clear call, values can overlap the other calls
Active calls of the source: *. This is a sample that favours compounds with a hit; in the whole collection about 1.9% have one here.

What do the screens show for `O=C(Nc1ccc(Cl)c(C(F)(F)F)c1)NC1CC2CCCC(C1)N2Cc1ccccc1` (stereo unspecified)?
proCasp7 act: 4; IDE inh: 3; proCasp3 act: 0; UBC13 inh: 46*; PHOSPHO1 inh: -14; Casp3 UBC13 ctr: -5; UBC13 confirm: 63*

How did CCCCCCCCCCOC(=O)Cn1c(COc2ccccc2OC)[n+](C)c2ccccc21 do in these assays?
proCasp7 act: 12; IDE inh: -1; proCasp3 act: -4; UBC13 inh: 64*; IDE cell activ: 16; PHOSPHO1 inh: 9; Casp3 UBC13 ctr: 1; UBC13 confirm: 68*

What do the screens show for `CC(C)(C)OC(=O)[C@H](CCCCN)NC(=O)c1[nH]cnc1C(=O)N[C@@H](Cc1ccccc1)C(=O)OCc1ccccc1`?
proCasp7 act: 7; IDE inh: 0; proCasp3 act: 3; UBC13 inh: 72*; IDE cell activ: 2; Casp3 UBC13 ctr: 2; UBC13 confirm: 69*

Results for Cc1nc(N2CCC(C)CC2)c2c(C)c(C(=O)Nc3cccc(C(F)(F)F)c3)sc2n1 ?
proCasp7 act: -8; IDE inh: -1; proCasp3 act: 2; UBC13 inh: 31; IDE cell activ: 3; PHOSPHO1 inh: -1

What do the screens show for `CSCCC(NC(=O)c1ccccc1Br)C(=O)NNC(=O)c1csc(N2CCOCC2)n1` (stereo unspecified)?
proCasp7 act: 3; IDE inh: 1; proCasp3 act: -3; UBC13 inh: 50*; IDE cell activ: 0; Casp3 UBC13 ctr: -1; UBC13 confirm: 52*

Results for O=C(COC(=O)c1c[nH]c(=O)[nH]c1=O)Nc1cccc([N+](=O)[O-])c1 ?
proCasp7 act: 8; IDE inh: -3; proCasp3 act: 2; UBC13 inh: 66*; IDE cell activ: 4; Casp3 UBC13 ctr: -3; UBC13 confirm: 76*

Results for CN(C)C/C=C/C(=O)Nc1cccc(-c2c[nH]c3ncnc(Oc4ccc(NC(=O)CC(=O)Nc5ccc(F)cc5)cc4F)c23)c1 ?
proCasp7 act: 1; IDE inh: 1; proCasp3 act: 3; UBC13 inh: 112*; IDE cell activ: 7; Casp3 UBC13 ctr: 3; UBC13 confirm: 117*

What do the screens show for `Cc1cccc(NC(=O)C(Cc2ccccc2)n2cccc2)c1` (stereo unspecified)?
proCasp7 act: -3; IDE inh: 4; proCasp3 act: 3; UBC13 inh: 2; IDE cell activ: 5; PHOSPHO1 inh: 37

Results for COc1ccc(-c2n[nH]c(=S)n2-c2ccc(C)cc2)cc1 ?
proCasp7 act: -19; IDE inh: 4; proCasp3 act: -14; UBC13 inh: 5; IDE cell activ: -7; PHOSPHO1 inh: 6

Results for C#CCOCCOCCOCCNc1nc(N2CCN(C(=O)[C@H](CCCN=C(N)N)n3cc(C(N)[C@@H](C)CC)nn3)CC2)nc(N2CCN(C(=O)[C@H](CC(N)=O)n3cc([C@@H](N)CC(N)=O)nn3)CC2)n1 (stereo partly specified) ?
proCasp7 act: 11; IDE inh: -3; proCasp3 act: -2; UBC13 inh: 64*; IDE cell activ: 3; Casp3 UBC13 ctr: 2; UBC13 confirm: 51*

Results for O=C(COc1ccc(Cl)cc1)NNC(=O)c1ccccn1 ?
proCasp7 act: -1; IDE inh: 5; proCasp3 act: -3; UBC13 inh: 71*; IDE cell activ: 8; PHOSPHO1 inh: 36; Casp3 UBC13 ctr: -2; UBC13 confirm: 97*

Results for CCCn1cnc2scc(-c3ccc(C)c(C)c3)c2c1=O ?
proCasp7 act: 7; IDE inh: 1; proCasp3 act: 9; UBC13 inh: 4; IDE cell activ: -3; PHOSPHO1 inh: 34

Results for NC(=S)N=Nc1c(O)n(CCCl)c2ccc(Br)cc12 ?
proCasp7 act: -7; IDE inh: -2; proCasp3 act: -1; UBC13 inh: 58*; IDE cell activ: 6; PHOSPHO1 inh: 24; Casp3 UBC13 ctr: -1; UBC13 confirm: 30

Bioassay records deposited in PubChem BioAssay by several laboratories.
